The results in this text go back to ChEMBL document CHEMBL3352534, “A prodrug strategy for the oral delivery of a poorly soluble HCV NS5B thumb pocket 1 polymerase inhibitor using self-emulsifying drug delivery systems (SEDDS)” (Bioorg Med Chem Lett, 2015).

A value given as a limit tells only on which side of the number the result lay.

Data set [1] concerns Rattus norvegicus. The data set is described as follows: AUC in rat assessed as (E)-3-(4-(1-(2-(5-chloropyrimidin-2-yl)-3-cyclopentyl-1-methyl-1H-indole-6-carboxamido)cyclobutanecarboxamido)-2-ethoxyphenyl)acrylic acid at 10 mg/kg, po using 10.6% PEG400, 5.4% Cremophor EL, 2.6% Labrasol, 1.4% Capmul MCM in water (80%) vehicle. As to conditions: in vivo. Further details: dose 10 mg/kg, route oral. The format is ADME, organism-based, Plasma. Put shortly: (§1)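 Fasted rats were given a single 10 mg/kg oral dose, with n = 3 per dose and route. Plasma was extracted by solid-phase extraction. Analysis used HPLC with diode-array UV (200–400 nm, peak height at best S/N) or LC/MS. Calibration standards were made in blank plasma, with LOQ 7–14 ng/mL. Parameters came from noncompartmental analysis.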

Data set [2] is described as follows: Permeability across human Caco2 cells. In kind it is ADME, cell-based. As to conditions: Caco-2. For orientation: Passage across Caco-2 layers is used to estimate intestinal permeability.
Data set [3] concerns Rattus norvegicus. The data set is described as follows: Cmax in rat plasma assessed as (E)-3-(4-(1-(2-(5-chloropyrimidin-2-yl)-3-cyclopentyl-1-methyl-1H-indole-6-carboxamido)cyclobutanecarboxamido)-2-ethoxyphenyl)acrylic acid at 10 mg/kg, po using 0.5% Methyl cellulose, 0.3% Tween-80, 1% N-methylpyrrolidone in water vehicle. In kind it is ADME, organism-based. Further details: dose 10 mg/kg, route oral. As to conditions: in vivo. Put shortly:
as §1

In data set [4] the test system is Rattus norvegicus. The data set is described as follows: AUC in rat plasma assessed as (E)-3-(4-(1-(2-(5-chloropyrimidin-2-yl)-3-cyclopentyl-1-methyl-1H-indole-6-carboxamido)cyclobutanecarboxamido)-2-ethoxyphenyl)acrylic acid at 10 mg/kg, po using 0.5% Methyl cellulose, 0.3% Tween-80, 1% N-methylpyrrolidone in water vehicle. Further details: dose 10 mg/kg, route oral. As to conditions: in vivo. The format is ADME, organism-based. Put shortly:
as §1

Data set [5] relates to Rattus norvegicus. The data set is described as follows: Cmax in rat plasma assessed as (E)-3-(4-(1-(2-(5-chloropyrimidin-2-yl)-3-cyclopentyl-1-methyl-1H-indole-6-carboxamido)cyclobutanecarboxamido)-2-ethoxyphenyl)acrylic acid at 10 mg/kg, po using 10.6% PEG400, 5.4% Cremophor EL, 2.6% Labrasol, 1.4% Capmul MCM in water (80%) vehicle. The format is ADME, organism-based. Further details: dose 10 mg/kg, route oral. Conditions: in vivo. In outline: as §1

In data set [6] the test system is Rattus norvegicus. The data set is described as follows: AUC in rat plasma assessed as (E)-3-(4-(1-(2-(5-chloropyrimidin-2-yl)-3-cyclopentyl-1-methyl-1H-indole-6-carboxamido)cyclobutanecarboxamido)-2-ethoxyphenyl)acrylic acid at 10 mg/kg, po using 10.6% PEG400, 5.4% Cremophor EL, 2.6% Labrasol, 1.4% Capmul MCM in water (80%) vehicle. The format is ADME, organism-based. Further details: dose 10 mg/kg, route oral. Conditions: in vivo. In outline:
as §1

Data set [7] concerns Rattus norvegicus. The data set is described as follows: AUC in rat assessed as (E)-3-(4-(1-(2-(5-chloropyrimidin-2-yl)-3-cyclopentyl-1-methyl-1H-indole-6-carboxamido)cyclobutanecarboxamido)-2-ethoxyphenyl)acrylic acid at 2 mg/kg, iv. In kind it is ADME, organism-based, Plasma. Further details: dose 2 mg/kg, route intravenous. Conditions: in vivo. Put shortly: (§2)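 Overnight-fasted rats received 2 mg/kg IV in 70% PEG400:30% water, n = 3. Plasma parent drug was quantified after solid-phase extraction by HPLC-UV or LC/MS against blank-plasma calibration standards (LOQ 7–14 ng/mL). Noncompartmental analysis gave the PK parameters.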

Data set [8] relates to Rattus norvegicus. The data set is described as follows: Mean residence time in rat assessed as (E)-3-(4-(1-(2-(5-chloropyrimidin-2-yl)-3-cyclopentyl-1-methyl-1H-indole-6-carboxamido)cyclobutanecarboxamido)-2-ethoxyphenyl)acrylic acid at 2 mg/kg, iv. In kind it is ADME, organism-based. Further details: dose 2 mg/kg, route intravenous. As to conditions: in vivo. Put shortly: as §2

Data set [9] has as its system Rhesus monkey. The data set is described as follows: AUC in monkey assessed as (E)-3-(4-(1-(2-(5-chloropyrimidin-2-yl)-3-cyclopentyl-1-methyl-1H-indole-6-carboxamido)cyclobutanecarboxamido)-2-ethoxyphenyl)acrylic acid at 10 mg/kg using 10.6% PEG400, 5.4% Cremophor EL, 2.6% Labrasol, 1.4% Capmul MCM in water (80%) vehicle. Further details: dose 10 mg/kg. As to conditions: in vivo. The format is ADME, organism-based, Macaca mulatta, Plasma.

Data set [10] has as its system Canis familiaris. The data set is described as follows: AUC in dog assessed as (E)-3-(4-(1-(2-(5-chloropyrimidin-2-yl)-3-cyclopentyl-1-methyl-1H-indole-6-carboxamido)cyclobutanecarboxamido)-2-ethoxyphenyl)acrylic acid at 10 mg/kg using 10.6% PEG400, 5.4% Cremophor EL, 2.6% Labrasol, 1.4% Capmul MCM in water (80%) vehicle. Conditions: in vivo. The format is ADME, organism-based, Canis lupus familiaris, Plasma. Further details: dose 10 mg/kg.

Data set [11] relates to Rattus norvegicus. The data set is described as follows: Total clearance in rat assessed as (E)-3-(4-(1-(2-(5-chloropyrimidin-2-yl)-3-cyclopentyl-1-methyl-1H-indole-6-carboxamido)cyclobutanecarboxamido)-2-ethoxyphenyl)acrylic acid at 2 mg/kg, iv. Conditions: in vivo.
For data set [12], the system named is Rattus norvegicus. The data set is described as follows: Oral bioavailability in rat assessed as (E)-3-(4-(1-(2-(5-chloropyrimidin-2-yl)-3-cyclopentyl-1-methyl-1H-indole-6-carboxamido)cyclobutanecarboxamido)-2-ethoxyphenyl)acrylic acid at 10 mg/kg using 10.6% PEG400, 5.4% Cremophor EL, 2.6% Labrasol, 1.4% Capmul MCM in water (80%) vehicle. In kind it is ADME, organism-based. As to conditions: in vivo.

Data set [13] relates to Rhesus monkey. The data set is described as follows: Oral bioavailability in monkey assessed as (E)-3-(4-(1-(2-(5-chloropyrimidin-2-yl)-3-cyclopentyl-1-methyl-1H-indole-6-carboxamido)cyclobutanecarboxamido)-2-ethoxyphenyl)acrylic acid at 10 mg/kg using 10.6% PEG400, 5.4% Cremophor EL, 2.6% Labrasol, 1.4% Capmul MCM in water (80%) vehicle. The format is ADME, organism-based, Macaca mulatta. Conditions: in vivo.

In data set [14] the test system is Canis familiaris. The data set is described as follows: Oral bioavailability in dog assessed as (E)-3-(4-(1-(2-(5-chloropyrimidin-2-yl)-3-cyclopentyl-1-methyl-1H-indole-6-carboxamido)cyclobutanecarboxamido)-2-ethoxyphenyl)acrylic acid at 10 mg/kg using 10.6% PEG400, 5.4% Cremophor EL, 2.6% Labrasol, 1.4% Capmul MCM in water (80%) vehicle. The format is ADME, organism-based, Canis lupus familiaris. Conditions: in vivo.

Data set [15] is described as follows: AUC in dog at 10 mg/kg, po using 10.6% PEG400, 5.4% Cremophor EL, 2.6% Labrasol, 1.4% Capmul MCM in water (80%) vehicle. The format is ADME, organism-based, Canis lupus familiaris. Further details: dose 10 mg/kg, route oral. As to conditions: plasma.
Data set [16] relates to Plasma. The data set is described as follows: Prodrug conversion in rat plasma assessed as half life. In kind it is ADME, cell-free. Put shortly: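 Rat plasma (from centrifuged whole blood) was incubated with 2 µM compound at 37 °C. Samples were quenched 1:3 with acetonitrile/methanol 1:1, centrifuged and analysed by HPLC-PDA. Half-life was taken as 0.693/first-order rate of loss of the starting compound.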

Data set [17] is described as follows: Prodrug solubility in capmul. In kind it is ADME.
A short description of data set [18]: Prodrug solubility in solutol. The format is ADME.
Data set [19] is described as follows: Prodrug solubility in Labrasol. In kind it is ADME.
Data set [20] in a line: Prodrug solubility in PEG400. In kind it is ADME.
Data set [21] is described as follows: Cmax in rat plasma at 10 mg/kg, po using 10.6% PEG400, 5.4% Cremophor EL, 2.6% Labrasol, 1.4% Capmul MCM in water (80%) vehicle. Further details: dose 10 mg/kg, route oral. Conditions: plasma. The format is ADME, organism-based. Put shortly:
as §1

In data set [22] the test system is Rattus norvegicus. The data set is described as follows: AUC in rat plasma at 10 mg/kg, po using 10.6% PEG400, 5.4% Cremophor EL, 2.6% Labrasol, 1.4% Capmul MCM in water (80%) vehicle. In kind it is ADME, organism-based. Further details: dose 10 mg/kg, route oral. Conditions: in vivo, BLD = below limit of detection. In outline: as §1
The test system of data set [23] is Rattus norvegicus. The data set is described as follows: Half life in rat assessed as (E)-3-(4-(1-(2-(5-chloropyrimidin-2-yl)-3-cyclopentyl-1-methyl-1H-indole-6-carboxamido)cyclobutanecarboxamido)-2-ethoxyphenyl)acrylic acid at 2 mg/kg, iv. Further details: dose 2 mg/kg, route intravenous. In kind it is ADME, organism-based. As to conditions: in vivo. Put shortly: as §2

In data set [24] the test system is Rattus norvegicus. The data set is described as follows: Volume of distribution at steady state in rat assessed as (E)-3-(4-(1-(2-(5-chloropyrimidin-2-yl)-3-cyclopentyl-1-methyl-1H-indole-6-carboxamido)cyclobutanecarboxamido)-2-ethoxyphenyl)acrylic acid at 2 mg/kg, iv. Further details: dose 2 mg/kg, route intravenous. The format is ADME, organism-based. As to conditions: in vivo. Put shortly: as §2

As usually defined, the AUC is concentration integrated over time. What is called Papp is the rate of passage across a membrane or cell layer, normalised by area and donor concentration. The Cmax is the maximum level reached in the sampled fluid or tissue. As usually defined, the MRT is a mean duration of stay, worked out from the concentration-time curve. Regarding `CCOc1cc(NC(=O)C2(NC(=O)c3ccc4c(C5CCCC5)c(-c5ncc(Cl)cn5)n(C)c4c3)CCC2)ccc1/C=C/C(=O)O`, the AUC in [1] turned out to be 19.3 µM·h; in [4], 25.5 µM·h; in data set [6], 7.5 µM·h; in data set [7], 20.1 µM·h; in data set [9] it was 53 µM·h; in data set [10], 76 µM·h. In data set [2], this compound returned a Papp of 13 ×10⁻⁶ cm/s. The peak concentration (Cmax) stood at 7.4 µM in data set [3] and 2.1 µM in [5]. Further, the MRT in data set [8] is 2.5 h. For the same compound, the CL in [11] was determined as 2.6 mL/min/kg.
The term solubility denotes the concentration that dissolves in the medium under given conditions. What is called Vdss is the apparent volume that relates the amount in the body to the concentration in plasma or blood. `CCOc1cc(NC(=O)C2(NC(=O)c3ccc4c(C5CCCC5)c(-c5ncc(Cl)cn5)n(C)c4c3)CCC2)ccc1/C=C/C(=O)OCC(=O)N(C)C`: the values for the F in data set [12], in data set [13] and in [14] were 38%, 35% and 4%, respectively. Further, the AUC in data set [15] is 0.69 µM·h; in data set [22], “BLD”; in [6], 38.5 µM·h; in [7], 10.5 µM·h; in data set [9], 26 µM·h; in data set [10], 11.5 µM·h. For the same compound, the t1/2 worked out at 1.43 h in data set [16] and 2.1 h in data set [23]. The solubility in data set [17] was above 100 mg/mL; in [18] it was above 200 mg/mL; in data set [19], above 200 mg/mL; in data set [20], above 200 mg/mL. Further, the Cmax is 0.02 µM in data set [21] and 9.2 µM in data set [5]. The MRT in [8] is 2.8 h. Besides, in [24], the Vdss is 0.73 L/kg.
